ChEMBL document CHEMBL2331156, “Growth inhibition of human colon carcinoma cells by sesquiterpenoids and tetralones of Zygogynum calothyrsum” (2013)

Experiments:
KM12 = assay: Cytotoxicity against human KM12 cells after 48 hrs by XTT assay; type: functional; conditions: KM12, 48 h
Procedure, shortened: (§1)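 Two-day XTT colorimetric assay run on COLO205 and KM12 in parallel. Cells kept in RPMI-1640 with phenol red, 2mM L-glutamine and 10% FBS at 37 °C, 5% CO₂, and discarded after 25 passages. For the assay, cells were harvested into phenol-red-free medium without antibiotics and plated at 5,000 cells/well. After 24 hrs of incubation, samples were added as eight 2-fold serial dilutions. Values are the average of at least two tests.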

COLO 205 = assay: Cytotoxicity against human COLO205 cells after 48 hrs by XTT assay; type: functional; conditions: COLO 205, 48 h; procedure, shortened: as §1

Row | Structure (SMILES) | GI50 (KM12) [µM] | GI50 (COLO 205) [µM]
1 | CC1(C)CC[C@@H](OC(=O)/C=C/c2ccc(O)cc2)[C@]2(C)[C@@H]3C(=CC[C@@H]12)CO[C@@H]3O | 14 | 18
2 | CC1(C)CC[C@@H](OC(=O)/C=C/c2ccc(O)cc2)[C@]2(C)[C@@H]3C(=CC[C@@]12O)CO[C@@H]3O | 25 | 29
3 | CO[C@H]1O[C@H](OC)[C@H]2C1=CC[C@H]1C(C)(C)CC[C@@H](OC(=O)/C=C/c3ccc(O)cc3)[C@]21C | > 45 | > 45
4 | CC1(C)CC[C@@H](OC(=O)/C=C/c2ccc(O)cc2)[C@]2(C)[C@@H](C=O)C(C=O)=CC[C@@H]12 | 25 | 29
5 | C=C(C)C1Cc2c(cc3c(c2O)C(=O)C[C@H](c2ccc(O)cc2)C3)O1 (stereo not given in full) | 29 | 35
6 | COc1ccc([C@H]2CC(=O)c3c(cc4c(c3O)C=CC(C)(C)O4)C2)cc1O | 17 | 11
7 | COc1cc(O)c2c(c1)C[C@@H](c1ccc(O)c(O)c1)CC2=O [CALOTHYRLONE A] | > 67 | > 67
8 | CC1(C)CCC[C@]2(C)[C@H]3COC(=O)C3=CC[C@@H]12 [CINNAMOLIDE] | > 85 | > 85
9 | C=C(C)C1Cc2c(cc3c(c2O)C(=O)C[C@H](c2ccc(O)c(O)c2)C3)O1 (stereo not given in full) [ISOZYGOLONE A] | 32 | 32
10 | CC1(C)C=Cc2c(cc3c(c2O)C(=O)C[C@H](c2ccc(O)c(O)c2)C3)O1 [ZYGOLONE A] | 14 | 17
